Experimental findings from ChEMBL document CHEMBL4732051, “The discovery of potent small molecule activators of human STING” (Eur J Med Chem, 2021) are described below.

Active and inactive are the calls of the source. The calls are words filed in the database; no cut-off is given here.

For orientation: Cmax means the highest concentration seen after dosing. The inhibition is how much of the control response was suppressed. The Vd is the apparent volume that relates the amount in the body to the concentration in plasma or blood. As usually defined, the AUC is the area under the concentration-time curve, a measure of exposure.

The target of series [1] is Stimulator of interferon genes protein (Macaca fascicularis) (UniProt A0A2K5TV20). The series can be described thus: Activation of cynomolgus monkey STING. To be noted: filed as activator.
Sequence of Stimulator of interferon genes protein (Macaca fascicularis) (A0A2K5TV20 as listed by the source): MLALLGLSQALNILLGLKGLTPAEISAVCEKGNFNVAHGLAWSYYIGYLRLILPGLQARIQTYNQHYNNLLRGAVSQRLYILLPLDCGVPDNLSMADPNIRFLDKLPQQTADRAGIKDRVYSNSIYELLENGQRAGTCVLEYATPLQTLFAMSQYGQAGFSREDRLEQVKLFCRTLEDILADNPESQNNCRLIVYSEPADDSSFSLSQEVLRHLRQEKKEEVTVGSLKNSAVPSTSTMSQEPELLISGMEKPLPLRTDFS
Series [2] concerns HEK293T. The experiment in a line: Induction of STING Q mutant (unknown origin) expressed in HEK293T cells assessed as increase in luciferase coupled ISG54-ISRE activity incubated for 18 hrs luciferase reporter gene assay. It is filed as cell-based. To be noted: Homo sapiens, filed as activator. In general terms: In a reporter assay the amount or activity of a reporter protein is the signal.

The target of a further series is Cytochrome P450 2D6 (Homo sapiens, UniProt P10635). The experiment in a line: Inhibition of CYP2D6 (unknown origin). It is filed as ADME.
Sequence of Cytochrome P450 2D6 (P10635 whole entry): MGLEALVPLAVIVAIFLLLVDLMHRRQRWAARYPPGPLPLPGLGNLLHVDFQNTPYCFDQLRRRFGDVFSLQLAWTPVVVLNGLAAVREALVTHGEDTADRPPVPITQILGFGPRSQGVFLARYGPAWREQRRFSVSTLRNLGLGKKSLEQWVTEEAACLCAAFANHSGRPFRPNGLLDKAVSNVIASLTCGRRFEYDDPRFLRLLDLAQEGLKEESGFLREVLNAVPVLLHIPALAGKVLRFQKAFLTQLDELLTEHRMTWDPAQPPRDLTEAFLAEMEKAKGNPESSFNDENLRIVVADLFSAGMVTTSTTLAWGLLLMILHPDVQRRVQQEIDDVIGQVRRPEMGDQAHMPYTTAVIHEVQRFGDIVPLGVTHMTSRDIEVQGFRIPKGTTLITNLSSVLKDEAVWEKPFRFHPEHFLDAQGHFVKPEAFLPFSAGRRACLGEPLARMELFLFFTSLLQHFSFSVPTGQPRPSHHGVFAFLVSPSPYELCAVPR
In series [3] the test system is Stimulator of interferon genes protein (Homo sapiens), Q86WV6 [UNDEFINED MUTATION]. The series can be described thus: Activation of human STING R232 in human dendritic cells assessed as induction of CD86 measured by qt-PCR analysis. It is filed as cell-based. As to conditions: Dendritic cell, filed as activator. In a few lines:
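PBMC isolated on Histopaque 1077, ACK-lysed, monocytes purified by MACS. Monocytes at 1 x 10^6 cells/ml in RPMI/10% FBS with 100ng/ml GMCSF and 50ng/ml IL4, 37 °C, 5% CO2, for 24–36 h. Compound added (1% DMSO final) for 6 h. CD86 and CD83 read by qPCR as fold of vehicle-treated cells.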

A short description of series [4]: Cmax in BALB/c mouse at 5 mg/kg, iv measured up to 24 hrs by LC-MS/MS analysis. It is filed as ADME, organism-based. More on the design: route intravenous, dose 5 mg/kg, time <=24. As to conditions: in vivo. A digest of the protocol: (§1)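 Overnight-fasted mice, n=3 per group, single dose by lateral tail vein (iv) or oral gavage (po). Retro-orbital blood under isoflurane at 2 min–24 h (iv) or 5 min–24 h (po). Plasma spun at 1500 x g, 15 min, 4 °C, stored -80 °C, then analysed by LCMS.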

Series [5] relates to Stimulator of interferon genes protein (Homo sapiens), Q86WV6 [G230A,R293Q]. The series can be described thus: Activation of human STING AQ mutant expressed in HEK293T cells assessed as phosphorylation of IRF-3 at (Ser396) at 10 uM incubated for 2 hrs and measured by Western blot analysis. It is filed as cell-based. As to conditions: filed as activator. A digest of the protocol:
(§2)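 HEK293T clones stably carrying each human STING variant, picked by blasticidin selection and limiting dilution. 5 x 10^5 cells were exposed to compound at 10μM for 2 h, lysed in RIPA with phosphatase and protease inhibitors, and 10 μg protein run on 10% SDS-PAGE. Immunoblots probed for pSTING (Ser366), pIRF3 (Ser396), total STING, IRF3 and actin, detected by ECL.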

The target of a further series is hERG (KCNH2) (Homo sapiens, UniProt Q12809). The series can be described thus: Inhibition of human ERG at 10 uM.
Sequence of hERG (KCNH2) (Q12809 whole entry): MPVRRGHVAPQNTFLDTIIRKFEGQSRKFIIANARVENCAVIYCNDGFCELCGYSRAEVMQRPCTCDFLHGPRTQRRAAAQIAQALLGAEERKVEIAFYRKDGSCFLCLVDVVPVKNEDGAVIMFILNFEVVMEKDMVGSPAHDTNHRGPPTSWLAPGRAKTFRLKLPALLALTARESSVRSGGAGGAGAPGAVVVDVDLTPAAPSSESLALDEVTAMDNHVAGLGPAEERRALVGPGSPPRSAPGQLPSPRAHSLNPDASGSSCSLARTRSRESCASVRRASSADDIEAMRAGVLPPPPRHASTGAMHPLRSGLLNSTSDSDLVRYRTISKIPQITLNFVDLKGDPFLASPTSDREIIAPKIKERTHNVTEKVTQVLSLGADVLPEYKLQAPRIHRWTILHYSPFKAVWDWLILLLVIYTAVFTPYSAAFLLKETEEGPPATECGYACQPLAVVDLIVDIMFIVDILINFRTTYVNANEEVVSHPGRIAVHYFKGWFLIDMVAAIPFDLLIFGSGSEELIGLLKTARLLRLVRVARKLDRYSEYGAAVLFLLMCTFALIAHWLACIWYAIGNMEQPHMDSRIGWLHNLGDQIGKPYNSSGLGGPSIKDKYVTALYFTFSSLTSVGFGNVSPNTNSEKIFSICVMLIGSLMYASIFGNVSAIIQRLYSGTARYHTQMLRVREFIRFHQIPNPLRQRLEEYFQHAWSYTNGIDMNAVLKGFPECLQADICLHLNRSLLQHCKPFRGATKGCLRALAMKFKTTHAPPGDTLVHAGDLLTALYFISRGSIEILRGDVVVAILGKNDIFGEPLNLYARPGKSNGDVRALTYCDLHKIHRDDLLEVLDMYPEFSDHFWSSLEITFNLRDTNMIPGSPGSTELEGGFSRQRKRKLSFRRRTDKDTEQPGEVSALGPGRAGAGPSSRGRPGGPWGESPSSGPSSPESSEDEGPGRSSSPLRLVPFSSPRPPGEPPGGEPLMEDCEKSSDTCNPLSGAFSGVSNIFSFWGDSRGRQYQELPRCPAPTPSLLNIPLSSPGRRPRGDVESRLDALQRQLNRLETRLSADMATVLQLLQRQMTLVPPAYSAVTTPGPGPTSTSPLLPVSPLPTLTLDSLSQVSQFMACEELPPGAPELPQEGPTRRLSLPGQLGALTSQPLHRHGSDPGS
For series [6], the system named is HEK293T. The experiment in a line: Induction of STING H232 mutant (unknown origin) expressed in HEK293T cells assessed as increase in luciferase coupled ISG54-ISRE activity incubated for 18 hrs luciferase reporter gene assay. It is filed as cell-based. As to conditions: Homo sapiens, filed as activator.
The test system of series [7] is Stimulator of interferon genes protein (Homo sapiens), Q86WV6 [R71H,G230A,R293Q]. The experiment in a line: Activation of human STING HAQ mutant expressed in HEK293T cells assessed as phosphorylation at (Ser366) at 10 uM incubated for 2 hrs and measured by Western blot analysis. It is filed as cell-based. To be noted: filed as activator. A digest of the protocol:
as §2

The target in series [8] is T1, Stimulator of interferon genes protein (Mus musculus) (UniProt Q3TBT3).
T1 sequence (whole entry): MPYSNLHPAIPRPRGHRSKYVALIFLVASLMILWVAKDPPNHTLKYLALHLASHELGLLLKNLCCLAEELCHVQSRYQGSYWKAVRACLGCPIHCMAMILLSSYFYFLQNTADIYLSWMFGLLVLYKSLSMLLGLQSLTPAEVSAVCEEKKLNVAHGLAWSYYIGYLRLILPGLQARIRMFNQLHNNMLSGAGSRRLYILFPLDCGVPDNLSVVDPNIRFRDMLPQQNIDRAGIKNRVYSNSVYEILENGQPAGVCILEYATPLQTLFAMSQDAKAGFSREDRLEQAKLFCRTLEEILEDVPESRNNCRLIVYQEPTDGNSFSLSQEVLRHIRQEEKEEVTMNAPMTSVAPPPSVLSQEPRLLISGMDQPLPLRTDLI
The series can be described thus: Activation of mouse STING.

Series [9] in a line: Volume of distribution in BALB/c mouse at 5 mg/kg, iv measured up to 24 hrs by LC-MS/MS analysis. To be noted: in vivo. It is filed as ADME, organism-based. A digest of the protocol:
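Overnight-fasted mice, randomized, n=3 per group, each given a single dose by lateral tail vein (iv) or oral gavage. Blood (50 μl per point, under isoflurane) was taken from the retro-orbital plexus. Sampling was at 2 min–24 h after iv and 5 min–24 h after oral dosing. Plasma was separated at 1500 x g for 15 min at 4 °C, stored at -80 °C, and analysed by LCMS.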

The target of series [10] is T2, Stimulator of interferon genes protein (Homo sapiens, UniProt Q86WV6). The series can be described thus: Activation of human STING in human PBMC cells assessed as induction of IL6 expression at 10 uM measured by qt-PCR analysis. It is filed as cell-based. As to conditions: filed as activator. In a few lines: (§3)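 2 x 10^5 freshly isolated human PBMC from healthy donors, separated on Histopaque, given a single compound concentration. Harvested early (6 hr) or late (20h). Cytokine mRNA read by qRT-PCR as relative normalized expression (fold) against vehicle-treated cells.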
T2 sequence (Q86WV6 whole entry): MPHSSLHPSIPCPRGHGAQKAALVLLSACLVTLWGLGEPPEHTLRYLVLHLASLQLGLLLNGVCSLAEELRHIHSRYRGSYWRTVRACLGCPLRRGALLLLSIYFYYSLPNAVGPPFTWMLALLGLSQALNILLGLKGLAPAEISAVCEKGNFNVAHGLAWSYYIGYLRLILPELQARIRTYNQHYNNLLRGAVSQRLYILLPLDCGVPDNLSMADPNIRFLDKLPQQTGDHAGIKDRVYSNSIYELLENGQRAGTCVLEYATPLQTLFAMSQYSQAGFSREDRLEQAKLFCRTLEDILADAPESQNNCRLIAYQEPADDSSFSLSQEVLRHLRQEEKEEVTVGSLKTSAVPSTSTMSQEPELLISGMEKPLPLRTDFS

Series [11] concerns the target T2, Stimulator of interferon genes protein. The experiment in a line: Activation of human STING in human PBMC cells assessed as induction of IFNbeta expression at 10 uM incubated upto 24 hrs and measured by qt-PCR analysis. It is filed as cell-based. To be noted: filed as activator, time hrs <=24. In a few lines:
as §3

Series [12] deals with Stimulator of interferon genes protein (Homo sapiens), Q86WV6 [UNDEFINED MUTATION]. The series can be described thus: Activation of human STING R232 in human MDA-MB-468 cells assessed as phosphorylation of IRF3 at (Ser396) at 10 uM incubated for 2 hrs and measured by Western blot analysis. To be noted: filed as activator. It is filed as cell-based. A digest of the protocol:
(§4)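 Tumor cell lines or human primary cells carrying endogenous STING variants; STING KO cells as control. 10µM for 2 h, then lysed in RIPA with phosphatase and protease inhibitors. 10 μg protein on 10% SDS-PAGE, blotted for pSTING (Ser366), pIRF3 (Ser396), STING, IRF3 and actin, ECL detection.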
Background: In western blotting, separated proteins are transferred to a membrane and probed.

Series [13] has as its system Stimulator of interferon genes protein (Homo sapiens), Q86WV6 [R71H,G230A,R293Q]. The experiment in a line: Induction of STING HAQ mutant (unknown origin) expressed in HEK293T cells assessed as increase in luciferase coupled ISG54-ISRE activity incubated for 18 hrs luciferase reporter gene assay. It is filed as cell-based. To be noted: filed as activator.
The nature of series [14]: Cmax in BALB/c mouse at 10 mg/kg, po measured up to 24 hrs by LC-MS/MS analysis. It is filed as ADME, organism-based. On the set-up: route oral, dose 10 mg/kg, time <=24. As to conditions: in vivo. In a few lines:
as §1

Series [15] relates to Stimulator of interferon genes protein (Homo sapiens), Q86WV6 [UNDEFINED MUTATION]. The series can be described thus: Activation of human STING R232 in A 172 cells assessed as phosphorylation at (Ser366) at 10 uM incubated for 2 hrs and measured by Western blot analysis. It is filed as cell-based. As to conditions: filed as activator. A digest of the protocol:
as §4

For series [16] the test system is unchanged. The series can be described thus: Activation of human STING R232 in A 172 cells assessed as phosphorylation of IRF-3 at (Ser396) at 10 uM incubated for 2 hrs and measured by Western blot analysis. As to conditions: filed as activator. It is filed as cell-based. In a few lines: as §4
A further series addresses Cytochrome P450 3A4 (Homo sapiens, UniProt P08684). The experiment in a line: Inhibition of CYP3A4 (unknown origin). It is filed as ADME.
Series [17] concerns Stimulator of interferon genes protein (Homo sapiens), Q86WV6 [UNDEFINED MUTATION]. The series can be described thus: Activation of human STING R232 in human MDA-MB-468 cells assessed as phosphorylation at (Ser366) at 10 uM incubated for 2 hrs and measured by Western blot analysis. It is filed as cell-based. To be noted: filed as activator. In a few lines: as §4
Sequence of Stimulator of interferon genes protein (Homo sapiens), Q86WV6 [UNDEFINED MUTATION] (Q86WV6 whole entry, looked up, change not shown): as the sequence (Q86WV6 whole entry) above
Series [18] can be described thus: AUC in BALB/c mouse at 10 mg/kg, po measured up to 24 hrs by LC-MS/MS analysis. It is filed as ADME, organism-based. More on the design: route oral, dose 10 mg/kg, time <=24. To be noted: in vivo. In a few lines: as §1

Sequence of Stimulator of interferon genes protein (Homo sapiens), Q86WV6 [R71H,G230A,R293Q] (Q86WV6 whole entry R71H/G230A/R293Q): as the sequence (Q86WV6 whole entry) above, with R71H, G230A, R293Q counted along it
Sequence of Stimulator of interferon genes protein (Homo sapiens), Q86WV6 [G230A,R293Q] (Q86WV6 whole entry G230A/R293Q): as the sequence (Q86WV6 whole entry) above, with G230A, R293Q counted along it
Sequence of Cytochrome P450 3A4 (P08684 whole entry): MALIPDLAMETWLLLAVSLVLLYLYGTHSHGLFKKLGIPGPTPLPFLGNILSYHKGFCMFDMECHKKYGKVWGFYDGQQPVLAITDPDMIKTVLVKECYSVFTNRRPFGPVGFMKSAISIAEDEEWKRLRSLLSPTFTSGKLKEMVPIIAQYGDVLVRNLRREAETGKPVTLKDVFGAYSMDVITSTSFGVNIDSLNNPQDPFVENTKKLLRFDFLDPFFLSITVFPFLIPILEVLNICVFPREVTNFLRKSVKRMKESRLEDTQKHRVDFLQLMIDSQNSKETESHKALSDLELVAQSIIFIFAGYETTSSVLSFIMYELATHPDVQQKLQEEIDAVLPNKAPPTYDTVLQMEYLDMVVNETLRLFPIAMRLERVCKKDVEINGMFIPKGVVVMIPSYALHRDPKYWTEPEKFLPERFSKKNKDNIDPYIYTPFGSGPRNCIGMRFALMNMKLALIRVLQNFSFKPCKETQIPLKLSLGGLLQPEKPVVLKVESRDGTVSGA

As to `CC1(C)C(=O)N(Cc2c(F)cccc2Cl)c2cc(C(=O)NCc3c(F)cc(F)cc3F)ccc21`, the outcome (in series [1]; in the series with HEK293T [2]; in series [3]; in [5]; in the series on HEK293T [6]; in [7]) was Active. In addition, the outcome in series [10], in [11], in [12], in series [13], in [15] and in [16] was Active. In addition, the result in [17] was Active. Also, the “inhibition (INH)” value at Cytochrome P450 2D6 and at Cytochrome P450 3A4 was “Not Active” throughout. Further, the Cmax amounted to 1870 ng/mL in [4] and 1720 ng/mL in [14]. The inhibition at 10 µM against hERG (KCNH2) turned out to be 20%. In addition, the result in series [8] was inactive. In [9], the volume of distribution (Vd) was 2.69 L/kg. The AUC at 24 h in series [18] came out at 2090 ng·h/mL.
